ChEMBL document CHEMBL4513216, “Probing the Open Global Health Chemical Diversity Library for Multistage-Active Starting Points for Next-Generation Antimalarials” (ACS Infect Dis, 2020)

Assay: Toxicity liver stage against HepG2, at 10uM
Type: cell-based
Set-up: test concentration 10 uM, cell line HepG2-A16-CD81EGFP
Conditions: human, HepG2-A16-CD81EGFP cells; read-out: INHIBITION
Outline: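 Uninfected HepG2-A16-CD81EGFP cells, 3 × 10^3 per well, 1536-well, plated on prespotted compound at 10 μM final, parasite-free screening media added to match infected plates; puromycin 10 μM positive, DMSO 0.5% negative; run in parallel with 48 h PbLuc assay at 37 °C, 5% CO2; viability by CellTiter-Glo luminescence, normalized to controls.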

| Compound | cytotoxicity at 10 µM [%] |
| --- | --- |
| CCc1ccsc1C(=O)N1CCN(CC(O)CC)CC1 (stereo not drawn) | -4.25 |
| COc1ccc(-n2ccc(C(=O)NCCN3CCC(C)CC3)n2)cc1 | -6.48 |
| Cc1csc(C2(NCC(O)COc3ccc(F)cc3)CCC2)n1 (stereo not drawn) | 14.9 |
| COc1nccc(C(F)(F)F)c1C(=O)O | 16 |
| CN(CCC#N)C(=O)CCOc1cccc(F)c1 | -2.46 |
| COc1cccc2cc(CNC(C)(C)C(=O)N3CCC(O)CC3)oc12 | -12.2 |
| CC(C)(C)CN1CCN(CC2CC2)C(CCO)C1 (stereo not drawn) | -2.42 |
| c1csc(CN2CCCn3cnc(COCC4CC4)c3C2)c1 | -74.6 |
| CC1CN(Cc2cccc(C#N)c2)CCN1c1ccc2nncn2n1 (stereo not drawn) | 9.56 |
| COc1cccc(CN2CCOC(Cn3nc(C)cc3C)C2)c1 (stereo not drawn) | 7.83 |
| COc1ccc(C(C)NC(=O)Nc2nnc(C)s2)cc1OC (stereo not drawn) | 9.67 |
| CCn1c(CC2CCN(C(=O)C3COCCO3)CC2)nn(C)c1=O (stereo not drawn) | -0.525 |
| O=C(NCc1ccc(Br)cc1)C1(O)CCSCC1 | -3.59 |
| CN(CCNC(=O)c1ccnc(-n2ccnc2)c1)C1CC1 | 3.31 |
| CC1CCN(C(=O)c2cnc(CC3CCCN(C)C3)cn2)CC1 (stereo not drawn) | -11.7 |
| Cc1cccnc1NC(=O)N(CCO)Cc1ccsc1 | -11.3 |
| CCC(=O)N1CCN(C(=O)CCn2cccn2)CC1 | -2.6 |
| Cc1ncc(C(=O)N2CCC(N3CCc4ccccc4C3)CC2)c(O)n1 | -0.745 |
| Cc1nc(CN2CCC(c3ccnn3CCO)CC2)oc1C | -15.9 |
| COc1ccc(C[C@H]2CN(C(=O)c3cc(C)no3)CC[C@H]2OC)cc1 | 6 |

| Compound | cytotoxicity at 10 µM [%] |
| --- | --- |
| Cc1nn(C)c(C)c1CN(C)c1nc(C2CCCC2)nc2c1cnn2C | 27.9 |
| COC(=O)COn1c(SCC(=O)OC)nc2ccccc2c1=O | -8.38 |
| CCN(C(=O)CN(Cc1cccc(O)c1)C1CCC(O)CC1)C1CC1 (stereo not drawn) | 1.31 |
| c1cc(C2CCN(c3ncnc4c3CCNCC4)CC2)ccn1 | 8.33 |
| c1cc(-c2cnccn2)cc(-c2ccn(CCN3CCCCC3)n2)c1 | -4.54 |
| CC(C)Oc1ncccc1CNC(=O)N1CCOCC1 | -40.6 |
| O=C(c1ccco1)N1C[C@@H]2OCCN(CCN3CCCC3)[C@@H]2C1 | 1.54 |
| O=C(c1cnc2ccccc2c1)N1CCCC(O)(CN2CCCC2)C1 (stereo not drawn) | 9.27 |
| Cn1ccnc1-c1cccc(NC(=O)NCC(=O)NC(C)(C)C)c1 | -3.84 |
| Cc1nccn1CCCC(=O)N1CCC2(CCC(=O)N(C(C)C)C2)CC1 | -10.8 |
| O=C(Cc1ccsc1)N1CCn2cc(Cn3cncn3)nc2C1 | -142 |
| Cc1ncccc1C(=O)NCc1ccccc1CN(C)Cc1ccco1 | 8.35 |
| CCN(CC)c1ccc(NC(=O)N2CCc3sccc3C2)cn1 | -5 |
| CN1CCCC(CCC(=O)NCCCn2ncc3ccccc32)C1 (stereo not drawn) | 2.39 |
| Cc1c(C(=O)N2CCOCC2)n(C)c2ccc(Cl)cc12 | -0.244 |
| COc1cc(COCC2CCN(Cc3cccnc3)CC2)cc(OC)c1 | 0 |
| CCC(C)C(=O)NCc1ccn(-c2ccc(F)cc2)n1 (stereo not drawn) | -2.42 |
| COCCn1c2c(ccc1=O)CCN(C(=O)C1CC=CC1)CC2 | 4.77 |
| COc1ncnc2c1CCN(C(=O)Cc1cccc(F)c1)CC2 | 3.88 |
| CCc1nccn1C1CCCN(C(=O)c2ccnc(N(C)C)c2)C1 (stereo not drawn) | 0.795 |

| Compound | cytotoxicity at 10 µM [%] |
| --- | --- |
| Cc1cc(C)n(C2CCCN(C(=O)Cc3ccc(C#N)cc3)C2)n1 (stereo not drawn) | -1.31 |
| CN(C)CCO[C@H]1CN(C(=O)c2ccc[nH]2)[C@@H]2COC[C@H]12 | 5.06 |
| O=C1[C@H]2CN(Cc3ccoc3)C[C@@H]2CCN1Cc1cccnc1 | -71.5 |
| Cc1ccc(-c2cn[nH]c2C2CCCN(c3ncccn3)C2)cc1 (stereo not drawn) | 87.3 |
| Cc1nc2c(N(CCC(N)=O)CCc3ccccc3)ncnc2o1 | 4.6 |
| Cc1nnc2n1CCN(C(=O)c1cc(Cl)c[nH]1)C2 | -5.87 |
| CCc1cnccc1C(=O)NC1CCN(C(=O)C2CCCCC2)CC1 | 3.51 |
| Cc1cc(C(=O)N2CCC(c3nccn3Cc3ccncc3)CC2)no1 | -15.7 |
| CN(CC(=O)NCc1cc2ccccc2o1)S(C)(=O)=O | 4.59 |
| COCC1c2c(cnn2C)CCN1Cc1ccc(C)cc1 (stereo not drawn) | 45 |
| Cc1cnn(C2CCCN(C(=O)c3ccnc(-n4ccnc4)c3)C2)c1 (stereo not drawn) | -1.88 |
| O=C(Cc1csc(Cc2ccccn2)n1)NCCCN1CCCC1=O | -6.29 |
| O=C(c1ccnn1COc1ccc(Cl)cc1)N1CCSCC1 | -4.56 |
| COCC1c2nnn(CC3CC3)c2CCN1C(=O)c1cccc(F)c1 (stereo not drawn) | -8.31 |
| CN(CCc1ccccn1)S(=O)(=O)N1CCCC1c1ccco1 (stereo not drawn) | -14.8 |
| COc1cc(C(C)=O)ccc1OC12CCCN(CC1)C2 (stereo not drawn) | 10.2 |
| CC(C)c1nncn1CCNC(=O)c1c(O)cc(F)cc1F | -1.99 |
| COc1ccc(NC(=O)COc2nn(C)c3nc(C)cc(C)c23)cn1 | -4.36 |
